This note sets out measurements from ChEMBL document CHEMBL2069238, “Discovery of potent and selective rhodanine type IKKβ inhibitors by hit-to-lead strategy” (Bioorg Med Chem Lett, 2012).

For test [1], the target named is T1, Inhibitor of nuclear factor kappa-B kinase subunit alpha (Homo sapiens, UniProt O15111).
T1 sequence (O15111 whole entry): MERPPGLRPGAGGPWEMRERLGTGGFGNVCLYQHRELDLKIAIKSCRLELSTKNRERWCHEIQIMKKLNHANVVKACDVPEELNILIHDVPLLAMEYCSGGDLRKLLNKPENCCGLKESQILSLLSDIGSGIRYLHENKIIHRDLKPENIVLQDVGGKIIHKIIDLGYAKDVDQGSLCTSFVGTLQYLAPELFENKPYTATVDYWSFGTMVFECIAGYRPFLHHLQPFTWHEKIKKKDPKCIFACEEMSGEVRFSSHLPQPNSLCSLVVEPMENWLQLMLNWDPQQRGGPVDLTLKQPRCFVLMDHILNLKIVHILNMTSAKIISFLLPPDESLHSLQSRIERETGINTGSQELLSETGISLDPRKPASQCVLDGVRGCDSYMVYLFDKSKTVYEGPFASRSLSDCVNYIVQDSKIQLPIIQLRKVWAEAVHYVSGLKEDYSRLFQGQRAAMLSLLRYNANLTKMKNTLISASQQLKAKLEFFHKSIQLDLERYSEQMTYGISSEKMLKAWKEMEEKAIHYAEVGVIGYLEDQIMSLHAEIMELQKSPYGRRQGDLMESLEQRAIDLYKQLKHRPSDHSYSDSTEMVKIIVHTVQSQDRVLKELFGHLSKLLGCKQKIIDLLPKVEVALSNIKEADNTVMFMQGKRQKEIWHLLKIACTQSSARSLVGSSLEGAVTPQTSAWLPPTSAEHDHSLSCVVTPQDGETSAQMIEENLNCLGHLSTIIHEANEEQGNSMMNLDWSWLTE
Description: Inhibition of IKKalpha.

For test [2], the target named is T2, Inhibitor of nuclear factor kappa-B kinase subunit beta (Homo sapiens, UniProt O14920).
T2 sequence (O14920 whole entry): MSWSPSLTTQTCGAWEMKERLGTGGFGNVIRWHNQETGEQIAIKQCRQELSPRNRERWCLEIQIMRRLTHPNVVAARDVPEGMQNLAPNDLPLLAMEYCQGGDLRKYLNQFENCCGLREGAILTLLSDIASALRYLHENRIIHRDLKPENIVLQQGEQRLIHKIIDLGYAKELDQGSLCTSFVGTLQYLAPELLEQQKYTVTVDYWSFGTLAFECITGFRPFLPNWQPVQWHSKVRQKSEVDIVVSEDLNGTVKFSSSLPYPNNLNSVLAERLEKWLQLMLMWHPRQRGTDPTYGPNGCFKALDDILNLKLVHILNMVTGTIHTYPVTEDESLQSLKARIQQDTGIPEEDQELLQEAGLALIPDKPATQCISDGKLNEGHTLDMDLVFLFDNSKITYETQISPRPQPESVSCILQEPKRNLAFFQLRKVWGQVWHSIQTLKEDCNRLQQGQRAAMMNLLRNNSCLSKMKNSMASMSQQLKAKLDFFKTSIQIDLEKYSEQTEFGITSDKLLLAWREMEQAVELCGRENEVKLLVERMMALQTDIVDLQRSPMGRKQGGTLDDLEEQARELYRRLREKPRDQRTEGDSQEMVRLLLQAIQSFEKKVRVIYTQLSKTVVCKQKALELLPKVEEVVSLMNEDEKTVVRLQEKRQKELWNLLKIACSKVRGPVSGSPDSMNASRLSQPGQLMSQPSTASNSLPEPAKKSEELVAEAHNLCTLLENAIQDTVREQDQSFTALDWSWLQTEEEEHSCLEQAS
Description: Inhibition of IKKbeta using 5FAM-GRHDSGLDSMK-NH2 as substrate incubated for 10 mins prior to substrate addition by IMAP-TR-FRET assay. (In general: TR-FRET usually uses a lanthanide donor and a delayed reading to cut background.)

Test [3] has as its target Mitogen-activated protein kinase 11 (Homo sapiens, UniProt Q15759). The experiment in a line: Inhibition of MAPK p38beta.
Test [4] deals with T3, Inhibitor of nuclear factor kappa-B kinase subunit beta (Homo sapiens) (UniProt O14920).
T3 sequence (whole entry): T2 sequence (O14920 whole entry)
The experiment in a line: Inhibition of IKKbeta using 5FAM-GRHDSGLDSMK-NH2 as substrate at 10 uM incubated for 10 mins prior to substrate addition by IMAP-TR-FRET assay.

The target in test [5] is T4, Inhibitor of nuclear factor kappa-B kinase subunit beta (Mus musculus, UniProt O88351).
T4 sequence (O88351 whole entry): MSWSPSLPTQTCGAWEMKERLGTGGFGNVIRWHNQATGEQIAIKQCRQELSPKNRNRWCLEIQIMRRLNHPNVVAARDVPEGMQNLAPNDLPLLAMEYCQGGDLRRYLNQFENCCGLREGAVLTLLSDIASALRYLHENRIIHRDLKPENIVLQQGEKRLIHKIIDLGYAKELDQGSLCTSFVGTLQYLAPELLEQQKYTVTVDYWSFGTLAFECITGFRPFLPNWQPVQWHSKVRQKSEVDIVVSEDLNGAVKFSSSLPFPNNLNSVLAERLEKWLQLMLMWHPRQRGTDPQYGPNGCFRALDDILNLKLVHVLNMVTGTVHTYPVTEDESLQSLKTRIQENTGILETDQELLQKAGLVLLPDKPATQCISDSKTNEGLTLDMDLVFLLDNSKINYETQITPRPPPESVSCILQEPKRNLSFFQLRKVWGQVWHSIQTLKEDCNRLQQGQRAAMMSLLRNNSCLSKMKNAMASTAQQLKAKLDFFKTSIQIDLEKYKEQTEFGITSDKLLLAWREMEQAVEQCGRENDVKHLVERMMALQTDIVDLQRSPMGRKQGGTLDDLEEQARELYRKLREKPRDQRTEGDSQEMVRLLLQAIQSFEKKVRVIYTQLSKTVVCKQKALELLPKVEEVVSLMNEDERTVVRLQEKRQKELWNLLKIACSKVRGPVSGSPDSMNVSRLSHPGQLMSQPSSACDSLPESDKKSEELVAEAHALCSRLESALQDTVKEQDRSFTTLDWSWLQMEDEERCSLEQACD
The experiment in a line: Inhibition of IKKbeta in mouse CIA model splenocytes assessed as inhibition of TNFalpha production after 72 hrs by ELISA. The class given is cell-based. In outline:
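Spleens from collagen type II-immunized mice were taken 8 weeks after primary immunization. Red cells were lysed with 0.83% ammonium chloride, and cells were strained and resuspended in RPMI 1640 at 1 × 10^6 cells/well, then exposed to inhibitor for 72 h. Supernatant TNFα was measured by sandwich ELISA with an alkaline phosphatase chromogenic read at 405 nm, quantified against a recombinant murine TNFα standard curve.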
In general terms: ELISA stands for enzyme-linked immunosorbent assay.

Test [6] has as its target T3, Inhibitor of nuclear factor kappa-B kinase subunit beta (Homo sapiens). The experiment in a line: Inhibition of IKKbeta in human HeLa cells assessed as inhibition of TPA-induced NFkappaB activation at 10 uM incubated for 1 hr prior to TPA-challenge measured after 8 hrs by luciferase reporter gene assay. Type of test: cell-based. The procedure, abridged:
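HeLa cells transfected with an NF-κB luciferase reporter plasmid, pre-treated with inhibitor for 1 h, then stimulated with TPA (50 ng/mL) for 8 h. Luciferase activity normalized to protein content of each extract, expressed as relative luciferase units per mg versus non-treated cells; n = 3.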
(In general: A reporter such as luciferase makes a cellular process visible.)

Test [7] deals with Mitogen-activated protein kinase 9 (Homo sapiens, UniProt P45984). Description: Inhibition of JNK2.
Mitogen-activated protein kinase 9, sequence (P45984 whole entry): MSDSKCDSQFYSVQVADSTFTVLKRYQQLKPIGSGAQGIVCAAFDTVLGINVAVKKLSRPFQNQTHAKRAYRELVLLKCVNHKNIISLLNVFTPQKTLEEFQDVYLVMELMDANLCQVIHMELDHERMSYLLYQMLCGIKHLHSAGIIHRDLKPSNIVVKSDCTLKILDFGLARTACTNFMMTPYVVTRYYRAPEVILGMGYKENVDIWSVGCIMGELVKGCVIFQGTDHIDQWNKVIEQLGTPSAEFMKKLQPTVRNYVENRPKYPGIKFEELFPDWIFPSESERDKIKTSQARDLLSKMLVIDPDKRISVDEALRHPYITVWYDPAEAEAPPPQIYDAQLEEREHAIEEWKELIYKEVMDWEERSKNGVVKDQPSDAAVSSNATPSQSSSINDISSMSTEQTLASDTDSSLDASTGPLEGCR
Test [8] addresses Mitogen-activated protein kinase 14 (Homo sapiens, UniProt Q16539). Description: Inhibition of MAPK p38alpha.
The target of test [9] is Mitogen-activated protein kinase 8 (Homo sapiens, UniProt P45983). The experiment in a line: Inhibition of JNK1.
Mitogen-activated protein kinase 8, sequence (P45983 whole entry): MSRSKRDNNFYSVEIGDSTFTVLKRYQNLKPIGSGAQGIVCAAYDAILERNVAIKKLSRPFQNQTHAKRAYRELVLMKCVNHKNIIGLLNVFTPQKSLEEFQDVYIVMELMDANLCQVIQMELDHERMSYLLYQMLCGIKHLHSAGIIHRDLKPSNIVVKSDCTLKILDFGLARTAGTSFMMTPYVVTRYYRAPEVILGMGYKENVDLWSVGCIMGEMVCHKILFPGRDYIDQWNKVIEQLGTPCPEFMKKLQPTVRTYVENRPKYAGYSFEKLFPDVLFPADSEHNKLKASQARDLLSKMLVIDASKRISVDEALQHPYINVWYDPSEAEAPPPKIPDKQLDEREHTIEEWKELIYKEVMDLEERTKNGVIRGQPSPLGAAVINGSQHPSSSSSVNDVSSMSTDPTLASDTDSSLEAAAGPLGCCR
The target of test [10] is Mitogen-activated protein kinase 10 (Homo sapiens, UniProt P53779). The experiment in a line: Inhibition of JNK3.
Mitogen-activated protein kinase 10, sequence (P53779 whole entry): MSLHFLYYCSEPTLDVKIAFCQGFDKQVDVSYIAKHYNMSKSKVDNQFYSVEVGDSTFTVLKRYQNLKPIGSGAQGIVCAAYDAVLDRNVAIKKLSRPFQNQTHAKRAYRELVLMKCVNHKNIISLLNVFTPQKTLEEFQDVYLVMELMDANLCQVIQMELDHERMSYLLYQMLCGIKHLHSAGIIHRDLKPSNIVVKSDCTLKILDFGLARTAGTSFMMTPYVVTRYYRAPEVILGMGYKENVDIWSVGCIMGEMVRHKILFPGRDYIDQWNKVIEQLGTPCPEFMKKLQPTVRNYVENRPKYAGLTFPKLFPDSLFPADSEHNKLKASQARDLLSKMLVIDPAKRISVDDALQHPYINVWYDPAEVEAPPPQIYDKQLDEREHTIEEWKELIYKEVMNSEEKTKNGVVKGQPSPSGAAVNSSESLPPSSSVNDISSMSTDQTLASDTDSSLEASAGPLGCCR

pIC50: −log10 of the molar value.

Mitogen-activated protein kinase 14, sequence (Q16539 whole entry): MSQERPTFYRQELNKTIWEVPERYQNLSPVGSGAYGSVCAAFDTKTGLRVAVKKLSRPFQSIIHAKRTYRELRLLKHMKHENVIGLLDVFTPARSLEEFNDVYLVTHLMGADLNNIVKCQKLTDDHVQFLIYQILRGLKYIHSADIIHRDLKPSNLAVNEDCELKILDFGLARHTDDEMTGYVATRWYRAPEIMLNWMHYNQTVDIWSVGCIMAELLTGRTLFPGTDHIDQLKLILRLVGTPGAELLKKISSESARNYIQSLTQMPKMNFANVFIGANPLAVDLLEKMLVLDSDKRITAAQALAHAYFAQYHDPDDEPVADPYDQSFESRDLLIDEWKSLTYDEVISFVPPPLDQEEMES
Mitogen-activated protein kinase 11, sequence (Q15759 whole entry): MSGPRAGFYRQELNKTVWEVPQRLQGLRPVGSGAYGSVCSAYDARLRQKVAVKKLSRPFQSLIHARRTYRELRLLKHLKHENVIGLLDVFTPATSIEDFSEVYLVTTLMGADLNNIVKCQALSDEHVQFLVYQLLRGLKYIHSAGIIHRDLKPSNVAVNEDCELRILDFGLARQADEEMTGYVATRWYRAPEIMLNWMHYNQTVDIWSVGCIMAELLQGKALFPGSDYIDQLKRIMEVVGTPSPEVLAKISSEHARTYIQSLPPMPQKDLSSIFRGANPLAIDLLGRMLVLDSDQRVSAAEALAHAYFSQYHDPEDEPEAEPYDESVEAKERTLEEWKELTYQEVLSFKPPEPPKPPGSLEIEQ

One may read the pIC50 as the IC50 on a negative log10 scale, so that one unit is a factor of ten. A word on the inhibition: it is the drop in the measured response relative to a control, in per cent. On to `CN1CCN(CCCOc2ccc(N3C(=O)/C(=C/c4ccc(Oc5ccc(C(N)=O)cc5)cc4)SC3=S)cc2)CC1`, for which the pIC50 in test [1] is below 4.52; in test [2], 6.46; in [3], below 4.52; in test [5], 5.70; in [7] it was below 4.52; in test [8], below 4.52. For the same compound, the negative-log IC50 (pIC50) in test [9] and in test [10] was below 4.52 in each case. Further, the inhibition in [4] worked out at 90.1%; in [6] it was 65.4%.
For `CN1CCN(CCCOc2ccc(N3C(=O)/C(=C/c4ccc(Oc5cccc(C(N)=O)c5)cc4)SC3=S)cc2)CC1`, the negative-log IC50 (pIC50) in test [1] is below 4.52; in [2], 5.82; in test [3], below 4.52; in [5], 5.30; in [7], below 4.52; in test [8], below 4.52. Also, the pIC50 in [9] and in test [10] was below 4.52 throughout. In addition, the inhibition came to 86.8% in test [4] and 64.7% in [6].
For `NC(=O)c1ccc(Oc2ccc(/C=C3\SC(=S)N(c4ccc(OCCCN5CCCC5)cc4)C3=O)cc2)cc1`, the pIC50 in test [1] was below 4.52; in test [2] it was 5.82; in test [3] it was below 4.52; in test [5], 5.30; in [7], below 4.52; in test [8] it was below 4.52. Besides, the pIC50 in test [9] and in [10] was below 4.52 in each case. Besides, the inhibition in test [4] was found to be 85.3%; in test [6], 58.5%.
